In ChEMBL document CHEMBL1151753, “New benzylureas as a novel series of potent, nonpeptidic vasopressin V2 receptor agonists” (J Med Chem, 2008):
≈ marks a conversion by molar mass, not a printed value. Calls of active or inactive are those of the source. The rule behind the calls is not given here.

Tests used:
Vasopressin V2 receptor [1] = biological target: T1, Vasopressin V2 receptor (Homo sapiens, UniProt P30518); assay: Agonist activity at human vasopressin V2 receptor expressed in HEK293 cells assessed as increase in intracellular cAMP level by CRE-luciferase reporter gene assay; assay type: functional, cell-based
T1 sequence (P30518 whole entry): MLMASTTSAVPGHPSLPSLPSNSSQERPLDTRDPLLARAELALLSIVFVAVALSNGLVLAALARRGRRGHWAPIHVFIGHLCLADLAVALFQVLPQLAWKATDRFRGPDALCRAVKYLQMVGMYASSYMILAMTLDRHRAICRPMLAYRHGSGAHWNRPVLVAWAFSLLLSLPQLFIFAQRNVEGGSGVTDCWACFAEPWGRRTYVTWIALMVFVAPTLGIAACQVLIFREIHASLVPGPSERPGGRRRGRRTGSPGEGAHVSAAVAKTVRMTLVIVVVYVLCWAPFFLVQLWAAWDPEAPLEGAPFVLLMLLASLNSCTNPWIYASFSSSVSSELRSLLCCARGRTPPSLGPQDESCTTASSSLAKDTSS
Summary of the method: (§1)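 HEK293 cells grown to 70-80% confluency, transiently transfected with receptor plus pGL4 CRE-Luc reporter, incubated 24 h at 37 °C/5% CO2, plated at 10000 cells/well, a further 24 h. Compounds in 0.5 log serial dilutions in duplicate, final DMSO 0.1%. Luciferase read by luminescence after 5 h at 37 °C, expressed as % of 100 nM AVP control. 4-parameter logistic fit gave EC50, reported as geometric mean ± SD.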

Oxytocin receptor = biological target: T2, Oxytocin receptor (Homo sapiens, UniProt P30559); assay: Binding affinity to oxytocin receptor
T2 sequence (P30559 whole entry): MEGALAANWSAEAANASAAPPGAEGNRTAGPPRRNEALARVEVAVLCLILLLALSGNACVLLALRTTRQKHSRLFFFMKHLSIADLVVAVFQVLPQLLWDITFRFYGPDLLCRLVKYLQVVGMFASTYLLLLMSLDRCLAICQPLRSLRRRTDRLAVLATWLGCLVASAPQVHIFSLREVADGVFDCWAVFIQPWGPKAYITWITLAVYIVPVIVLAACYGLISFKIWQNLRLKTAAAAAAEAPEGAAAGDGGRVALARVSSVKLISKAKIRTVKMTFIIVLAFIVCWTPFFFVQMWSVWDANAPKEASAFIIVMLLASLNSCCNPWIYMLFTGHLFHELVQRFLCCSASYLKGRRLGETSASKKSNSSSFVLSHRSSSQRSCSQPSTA

[2] = biological target: Vasopressin V2 receptor (Rattus norvegicus) (UniProt Q00788); assay: Agonist activity at rat vasopressin V2 receptor expressed in HEK293 cells assessed as increase in intracellular cAMP level by CRE-luciferase reporter gene assay relative to arginine vasopressin
Chain of Vasopressin V2 receptor (Rattus norvegicus) (Q00788 whole entry, looked up): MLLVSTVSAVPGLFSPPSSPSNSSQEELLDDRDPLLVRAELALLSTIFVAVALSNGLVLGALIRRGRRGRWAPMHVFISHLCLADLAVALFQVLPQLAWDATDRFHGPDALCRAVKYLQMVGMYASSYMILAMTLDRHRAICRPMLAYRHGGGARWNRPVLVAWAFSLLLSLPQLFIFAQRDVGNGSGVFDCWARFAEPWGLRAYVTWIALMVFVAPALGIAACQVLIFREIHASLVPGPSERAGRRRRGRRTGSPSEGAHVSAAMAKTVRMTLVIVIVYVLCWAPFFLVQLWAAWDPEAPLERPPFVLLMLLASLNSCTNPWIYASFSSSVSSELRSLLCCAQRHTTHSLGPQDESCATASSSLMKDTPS

Rattus norvegicus [3] = assay: Antidiuretic effect in Long-Evans Brattleboro rat model assessed as inhibition of urine production at 1 mg/kg, po after 1 hr relative to control; assay type: functional
Summary of the method: (§2)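 Brattleboro rats (Long-Evans hooded strain lacking circulating AVP, diabetes insipidus model) dosed orally in carboxymethyl cellulose. Voided urine collected and measured over 1 h periods and compared with vehicle-treated animals. At least six animals per group, data as means.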

Vasopressin V2 receptor [4] = biological target: Vasopressin V2 receptor (Rattus norvegicus, UniProt Q00788); assay: Agonist activity at rat vasopressin V2 receptor expressed in HEK293 cells assessed as increase in intracellular cAMP level by CRE-luciferase reporter gene assay; assay type: functional, cell-based; summary of the method: as §1
Chain of Vasopressin V2 receptor (Rattus norvegicus, UniProt Q00788) (Q00788 whole entry): as the sequence (Q00788 whole entry, looked up) above

Rattus norvegicus [5] = assay: Antidiuretic effect in Long-Evans Brattleboro rat model assessed as inhibition of urine production at 1 mg/kg, po in methylcellulose after 5 hrs; assay type: functional, organism-based; parameters: dose 1 mg/kg
Vasopressin V2 receptor [6] = biological target: T1, Vasopressin V2 receptor; assay: Binding affinity to human vasopressin V2 receptor expressed in HEK293 cells by radioligand binding assay; assay type: cell-based
[7] = Aqueous solubility of the compound; assay type: physicochemical; settings: water (aqueous)
Rattus norvegicus [8] = assay: Antidiuretic effect in Long-Evans Brattleboro rat model assessed as inhibition of urine production at 1 mg/kg, po after 1 to 2 hrs; assay type: functional, organism-based; parameters: dose 1 mg/kg; summary of the method: as §2
Vasopressin V2 receptor [9] = biological target: T1, Vasopressin V2 receptor; assay: Agonist activity at human vasopressin V2 receptor expressed in HEK293 cells assessed as increase in intracellular cAMP level by CRE-luciferase reporter gene assay relative to arginine vasopressin; assay type: functional, cell-based; summary of the method: as §1
[10] = biological target: Vasopressin V1a receptor (Homo sapiens) (UniProt P37288); assay: Agonist activity at human vasopressin V1a receptor upto 10 uM by reporter gene assay; assay type: functional; summary of the method: as §1
Chain of Vasopressin V1a receptor (Homo sapiens) (P37288 whole entry, looked up): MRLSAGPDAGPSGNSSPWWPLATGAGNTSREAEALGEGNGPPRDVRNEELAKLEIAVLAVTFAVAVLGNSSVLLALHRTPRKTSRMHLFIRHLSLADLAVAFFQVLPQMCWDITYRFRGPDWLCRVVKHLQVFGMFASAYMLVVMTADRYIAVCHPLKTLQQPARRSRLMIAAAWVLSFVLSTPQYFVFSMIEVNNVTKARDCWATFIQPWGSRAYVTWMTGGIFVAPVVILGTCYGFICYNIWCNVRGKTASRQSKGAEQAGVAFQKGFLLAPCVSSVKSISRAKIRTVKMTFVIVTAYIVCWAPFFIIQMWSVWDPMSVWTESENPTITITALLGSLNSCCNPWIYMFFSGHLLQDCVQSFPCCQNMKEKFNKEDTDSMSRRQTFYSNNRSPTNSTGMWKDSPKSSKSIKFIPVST

[11] = biological target: T3, Vasopressin V1b receptor (Homo sapiens) (UniProt P47901); assay: Agonist activity at human vasopressin V1b receptor upto 10 uM by reporter gene assay; assay type: functional; summary of the method: as §1
T3 sequence (whole entry): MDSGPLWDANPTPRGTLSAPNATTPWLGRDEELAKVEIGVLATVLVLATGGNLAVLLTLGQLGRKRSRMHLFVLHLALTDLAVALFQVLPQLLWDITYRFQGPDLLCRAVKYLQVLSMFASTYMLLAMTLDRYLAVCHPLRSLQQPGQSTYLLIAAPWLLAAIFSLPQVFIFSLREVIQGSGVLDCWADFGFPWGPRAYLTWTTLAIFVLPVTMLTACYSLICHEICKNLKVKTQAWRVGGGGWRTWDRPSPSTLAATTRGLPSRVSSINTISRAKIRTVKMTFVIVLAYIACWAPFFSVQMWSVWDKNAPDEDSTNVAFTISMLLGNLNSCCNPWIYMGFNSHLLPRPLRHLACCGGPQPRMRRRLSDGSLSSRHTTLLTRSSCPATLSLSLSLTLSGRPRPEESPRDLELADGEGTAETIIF

Rattus norvegicus [12] = assay: Antidiuretic effect in Long-Evans Brattleboro rat model assessed as inhibition of urine production at 3 mg/kg, po after 2 hrs; assay type: functional, organism-based; parameters: dose 3 mg/kg; summary of the method: as §2

| Compound | EC50 (Vasopressin V2 receptor [1]) [nM] | further results |
| --- | --- | --- |
| Cc1cc(C(=O)N2CCCCc3ccccc32)ccc1CNC(=O)Nc1ccccc1F | 30 |  |
| Cc1cc(C(=O)N2CCCCc3ccccc32)ccc1CNC(=O)NCC(=O)NCc1ccccc1 | 270 |  |
| O=C(NCc1ccc(C(=O)N2CCCCc3ccccc32)c(Cl)c1)Nc1c(F)cccc1F | 40 |  |
| Cc1ccn(-c2ccc(C(=O)N3Cc4cccn4Cc4ccccc43)c(Cl)c2)n1 | < 1 |  |
| Cc1cc(C(=O)N2CCCCc3ccccc32)ccc1CNC(=O)Nc1ccc[nH]c1=O | 140 |  |
| O=C(NCc1ccc(C(=O)N2CCCCc3ccccc32)cc1)Nc1c(F)cccc1F | 47 | Ki (Oxytocin receptor): > 10000 nM; Activity [2]: 30% |
| Cc1cc(C(=O)N2CCCCc3ccccc32)ccc1CNC(=O)NCC(=O)O | 180 |  |
| Cc1cc(C(=O)N2CCCCc3ccccc32)ccc1CNC(=O)NCC(N)=O | 210 |  |
| Cc1cc(C(=O)N2CCc3cccn3-c3ccccc32)ccc1CNC(=O)N1CCC[C@H]1C(=O)N(C)C | 140 |  |
| CCOC(=O)CNC(=O)NCc1ccc(C(=O)N2CCCCc3ccccc32)cc1C | 140 |  |
| Cc1cc(C(=O)N2CCCCc3ccccc32)ccc1CNC(=O)Nc1c(F)cccc1F | 2.1 | inhibition in vivo at 1 mg/kg (Rattus norvegicus [3]): 0%; Activity (Rattus norvegicus [5]): inactive; Ki (Oxytocin receptor): > 10000 nM; Ki (Vasopressin V2 receptor [6]): 200 nM; EC50 (Vasopressin V2 receptor [4]): 13 nM |
| Cc1cc(C(=O)N2CCCCc3ccccc32)ccc1CNC(=O)NCC(=O)N1CCCC1 | 100 |  |
| CCc1cc(C(=O)N2CCCCc3ccccc32)ccc1CNC(=O)Nc1c(F)cccc1F | 10 |  |
| Cc1cc(C(=O)N2CCCCc3ccccc32)cc(C)c1CNC(=O)Nc1c(F)cccc1F | 82 |  |
| Cc1cc(C(=O)N2CCCCc3ccccc32)ccc1CNC(=O)NCC(=O)OC(C)C | 140 |  |
| Cc1cc(C(=O)N2CCCCc3ccccc32)ccc1CNC(=O)NCC(=O)N1CCCCC1 | 150 |  |
| COc1cc(CNC(=O)Nc2c(F)cccc2F)ccc1C(=O)N1CCCCc2ccccc21 | 110 |  |
| Cc1cc(C(=O)N2CCCCc3ccccc32)ccc1CNC(=O)NCC(=O)OCc1ccccc1 | 730 |  |
| Cc1cc(C(=O)N2CCc3ccccc3-c3ccccc32)ccc1CNC(=O)N1CCC[C@H]1C(=O)N(C)C | 84 |  |
| Cc1cc(C(=O)N2CCCCc3ccccc32)ccc1CNC(=O)Nc1ccccc1 | 130 |  |
| Cc1cc(C(=O)N2CCCCc3ccccc32)ccc1CNC(=O)NCC(=O)Oc1ccccc1 | 820 |  |
| O=C(NCc1ccc(C(=O)N2CCCCc3ccccc32)c(F)c1)Nc1c(F)cccc1F | 180 |  |

Further lines, with some results ahead:

| EC50 (Vasopressin V2 receptor [1]) [nM] | Compound | further results |
| --- | --- | --- |
| 27 | Cc1cc(C(=O)N2CCCCc3ccccc32)ccc1CNC(=O)N1CC(=O)C[C@H]1C(=O)N(C)C |  |
| 390 | Cc1cc(C(=O)N2CCCCc3ccccc32)ccc1CNC(=O)N1CCC[C@H]1C(=O)OC(C)(C)C |  |
| 100 | COC(=O)[C@@H]1CCCN1C(=O)NCc1ccc(C(=O)N2CCCCc3ccccc32)cc1C |  |
| 380 | Cc1cc(C(=O)N2CCCCc3ccccc32)ccc1CNC(=O)N1CCC[C@@H]1C(=O)N(C)C |  |
| 37 | COC(=O)CNC(=O)NCc1ccc(C(=O)N2CCCCc3ccccc32)cc1C |  |
| 350 | CCN(CC)C(=O)[C@@H]1CCCN1C(=O)NCc1ccc(C(=O)N2CCCCc3ccccc32)cc1C |  |
| 2.3 | Cc1cc(C(=O)N2CCCCc3ccccc32)ccc1CNC(=O)N1C[C@H](O)C[C@H]1C(=O)N(C)C | inhibition in vivo at 1 mg/kg (Rattus norvegicus [3]): 68%; EC50 (Vasopressin V2 receptor [4]): 41 nM |
| 950 | Cc1cc(C(=O)N2CCCCc3ccccc32)ccc1CNC(=O)N1CCC[C@H]1C(=O)OC(C)C |  |
| 10 | Cc1cc(C(=O)N2CCCCc3ccccc32)ccc1CNC(=O)N1C[C@H](OCc2ccccc2)C[C@H]1C(=O)N(C)C |  |
| 120 | Cc1cc(C(=O)N2CCCCc3ccccc32)ccc1CNC(=O)NCC(=O)OC(C)(C)C |  |
| 20 | COC1(OC)C[C@@H](C(=O)N(C)C)N(C(=O)NCc2ccc(C(=O)N3CCCCc4ccccc43)cc2C)C1 |  |
| 4.3 | CCO[C@@H]1C[C@@H](C(=O)N(C)C)N(C(=O)NCc2ccc(C(=O)N3CCCCc4ccccc43)cc2C)C1 | inhibition in vivo at 1 mg/kg (Rattus norvegicus [3]): 60%; EC50 (Vasopressin V2 receptor [4]): 15 nM |
| 120 | Cc1cc(C(=O)N2Cc3cccn3Cc3ccccc32)ccc1CNC(=O)N1CCC[C@H]1C(=O)N(C)C |  |
| 58 | Cc1cc(C(=O)N2CCCCc3ccccc32)ccc1CNC(=O)NCC(=O)N(C)C | inhibition in vivo at 1 mg/kg (Rattus norvegicus [3]): 82%; solubility [7]: 177 µg/mL (≈ 419 µM); Activity (Rattus norvegicus [8]): Active; EC50 (Vasopressin V2 receptor [4]): 50 nM |
| 230 | Cc1cc(C(=O)N2CCCC(O)c3ccccc32)ccc1CNC(=O)N1CCC[C@H]1C(=O)N(C)C (stereo partly specified) |  |
| 3.2 | Cc1cc(C(=O)N2CCCCc3ccccc32)ccc1CNC(=O)N1CCC[C@H]1C(=S)N(C)C |  |
| 50 | Cc1cc(C(=O)N2CCCCc3ccccc32)ccc1CNC(=O)N1CC(F)(F)C[C@H]1C(=O)N(C)C |  |
| 680 | Cc1cc(C(=O)N2CCCCc3ccccc32)ccc1CNC(=O)N1CCC[C@H]1C(=O)O |  |
| 1000 | Cc1cc(C(=O)N2CCCOc3ccccc32)ccc1CNC(=O)N1CCC[C@H]1C(=O)N(C)C |  |
| 24 | Cc1cc(C(=O)N2CCCCc3ccccc32)ccc1CNC(=O)N1CCC[C@H]1C(=O)N(C)C [FEDOVAPAGON] | inhibition in vivo at 1 mg/kg (Rattus norvegicus [3]): 81%; Efficacy (Vasopressin V2 receptor [9]): 100%; Activity [10]: inactive; Activity [11]: inactive; Ki (Oxytocin receptor): > 10000 nM; Ki (Vasopressin V2 receptor [6]): 2000 nM; Activity (Rattus norvegicus [12]): Active; EC50 (Vasopressin V2 receptor [4]): 150 nM |
| 220 | Cc1cc(C(=O)N2CCCC(C)c3ccccc32)ccc1CNC(=O)N1CCC[C@H]1C(=O)N(C)C (stereo partly specified) |  |
| 4.7 | CO[C@@H]1C[C@@H](C(=O)N(C)C)N(C(=O)NCc2ccc(C(=O)N3CCCCc4ccccc43)cc2C)C1 | inhibition in vivo at 1 mg/kg (Rattus norvegicus [3]): 84%; EC50 (Vasopressin V2 receptor [4]): 65 nM |
| 46 | Cc1cc(C(=O)N2CCCCc3ccccc32)ccc1CNC(=O)N1C[C@H](OC(C)(C)C)C[C@H]1C(=O)N(C)C |  |
| 1700 | Cc1cc(C(=O)N2CCCC(F)(F)c3ccccc32)ccc1CNC(=O)N1CCC[C@H]1C(=O)N(C)C |  |
